Data set [1] in a line: Microsomal stability in human liver microsomes assessed as intrinsic clearance at 1 uM and measured upto 60 mins in presence of NADPH by LC-MS/MSC analysis. It counts as ADME, Microsome. Conditions: read-out: CLH.
The nature of data set [2]: Solubility of the compound in FeSSIF at pH 5.0 incubated for 24 hrs under shaking condition by UPLC-UV/HPLC-UV analysis. Type of data set: physicochemical.
A short description of data set [3]: Oral bioavailability in C57BL/J6 mouse at 10 mg/kg and measured upto 24 hrs by LC-MS/MS analysis. It counts as ADME, organism-based. The settings on record: in vivo. Summed up:
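Mouse PK was run with both oral and intravenous dosing, with 10 mg/kg as the study dose. Oral bioavailability was derived from comparing the two routes.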

In data set [4] the test system is Erythrocyte. As to the kind of experiment: Hemolytic activity in human RBC assessed as hemolysis incubated for 45 mins by absorbance based microplate reader analysis. Type of data set: toxicity, cell-based. The settings on record: 0.75 h.
In data set [5] the test system is Erythrocyte. Description: Hemolytic activity in mouse RBC assessed as hemolysis incubated for 45 mins by absorbance based microplate reader analysis. It counts as toxicity, cell-based. The settings on record: 0.75 h.
Data set [6] concerns HepG2. As to the kind of experiment: Induction of phospholipidosis in human HepG2 cells assessed as […] incubated for 48 hrs by Hoechst 33342 staining based imaging analysis. Type of data set: toxicity, cell-based. The settings on record: hepg2, 48 h.
Data set [7] deals with HepG2. As to the kind of experiment: Cytotoxicity against human HepG2 cells assessed as reduction in cell viability incubated for 48 hrs by Hoechst 33342 staining based imaging analysis. Conditions: hepg2, 48 h. It counts as toxicity.
Data set [8] deals with BaF3. Description: Antiproliferative activity against mouse Ba/F3 cells stably expressing HiBiT-tagged wild type EML4-ALK variant 3 assessed as cell growth inhibition incubated for 72 hrs by CellTiter-Glo assay. Type of data set: functional. Summed up:
(§1)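 Ba/F3 cells stably expressing HiBiT-tagged EML4-ALK v3 (wild type or the named kinase-site mutant) were treated with compound for 72 h. Growth inhibition was reported as log GI50.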
On the technique in general: HiBiT is a short tag that completes a luciferase, so light tracks the accessible tagged protein.

Data set [9] deals with BaF3. It counts as functional. The settings on record: Mus musculus, time 72 hrs.
The test system of data set [10] is BaF3. As to the kind of experiment: Antiproliferative activity against mouse Ba/F3 cells stably expressing HiBiT-tagged EML4-ALK variant 3 G1202R mutant assessed as cell growth inhibition incubated for 72 hrs by CellTiter-Glo assay. It counts as functional. The gist of the method: as §1
In data set [11] the test system is BaF3. It counts as functional. The settings on record: Mus musculus, time 72 hrs. The source holds these as a separate data set.
Data set [12] concerns BaF3. As to the kind of experiment: Antiproliferative activity against mouse Ba/F3 cells stably expressing HiBiT-tagged EML4-ALK variant 3 C1156Y mutant assessed as cell growth inhibition incubated for 72 hrs by CellTiter-Glo assay. It counts as functional. Summed up: as §1
A short description of data set [13]: Plasma protein binding in mouse. Type of data set: ADME, cell-free.
Data set [14] is described as follows: Plasma protein binding in human. It counts as ADME, cell-free.
Data set [15] relates to Mus musculus. Type of data set: functional, organism-based. The settings on record: BALB/c, BaF3, dose 10.0 mg/kg, route po, time 14.0 day.
For data set [16], the system named is Mus musculus. Type of data set: functional, organism-based. The settings on record: BALB/c, BaF3, dose 10.0 mg/kg, route po, time 14.0 day. The source holds these as a separate data set.
In data set [17] the test system is BaF3. Type of data set: functional. The settings on record: Mus musculus, BaF3, 336 h, route po, time 14 day, read-out: TGI.

≈ marks a conversion by molar mass, not a printed value. Calls of active or inactive are those of the source. No cut-off for these calls is given here.

Broadly, the thermodynamic solubility is solubility found after equilibrating the solid with the medium.

Regarding `COc1cc(C2CCN(CC3CN(c4ccc5c(c4)C(=O)N(C4CCC(=O)NC4=O)C5=O)C3)CC2)c(C)cc1Nc1ncc(Cl)c(Nc2ccccc2S(=O)(=O)C(C)C)n1` (stereo not drawn), the microsomal CLint at 1 µM in data set [1] came out at 8 µL/min/mg. In addition, the thermodynamic solubility at 24 h in [2] was 122 µM (≈ 104 µg/mL). The F in [3] is on record as 28%. In addition, the Activity entry with Erythrocyte [4] is on record as “Non-Toxic”; in the data set on Erythrocyte [5], “Non-Toxic”; in the data set with HepG2 [6], “Toxic”; with HepG2 [7] it was “Toxic”. For the same molecule, the GI50 with BaF3 [8] is 3.16 nM; in the data set with BaF3 [9], 3.16 nM; in the data set on BaF3 [10] it was 19.9 nM; in the data set with BaF3 [11] (read-out: GI50) it was 10 nM; in the data set with BaF3 [11] (read-out: pGI50 (converted)), 10 nM; in the data set on BaF3 [12] it was 19.9 nM. In addition, the PPB in data set [13] and in data set [14] was above 99.9% in each case. Besides, the result in the data set on Mus musculus [15] and with Mus musculus [16] was Active. Moreover, the inhibition in vivo at 10 mg/kg in the data set with BaF3 [17] was found to be 33%.

The values above are taken from ChEMBL document CHEMBL5352501, “Catalytic Degraders Effectively Address Kinase Site Mutations in EML4-ALK Oncogenic Fusions” (J Med Chem, 2023).
